Measurements: ChEMBL document CHEMBL3797027, “Potent anti-proliferative actions of a non-diuretic glucosamine derivative of ethacrynic acid” (Bioorg Med Chem Lett, 2016)
The source made the active and inactive calls. The calls are words filed in the database; no cut-off is given here.

Tests used:
NCI-H1299 = test: Induction of ROS generation in human H1299 cells at 20 and 40 uM incubated for 3 hrs by DCFDA staining based fluorescence microscopy; type: functional, cell-based
Summary of the method: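 After 3 h exposure at different concentrations, DCFH-DA fluorescence was imaged by fluorescence microscopy. H2O2 (25 µM) served as positive control. In some wells, cells were pretreated with 3 mM N-acetylcysteine before compound addition.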

MDA-MB-231 [1] = test: Increase in PUMA protein expression in p53 mutant expressing human MDA-MB-231 cells at 10 to 40 uM by Western blot method; type: functional, cell-based
Summary of the method: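 H1299 (p53-null), HCT116 (p53 wild type) and MDA-MB-231 (p53 mutant) cells were treated, then lysates were immunoblotted for p53, p21, PUMA and PARP. β-Actin served as loading control.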

Mus musculus = test: Toxicity in mouse assessed as induction of lethargy at 120 mg/kg/week for 2 weeks; type: organism-based; details: in vivo, 336 h
[2] = Cytotoxic activity against human HT1080 cells assessed as inhibition of cell proliferation incubated for 72 hrs by MTT assay; type: functional, cell-based; details: HT-1080, 72 h
Summary of the method: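 MTT cell survival assay. IC50 is the concentration that inhibits tumour cell proliferation by 50%, read from cell survival curves. Values are given as mean ± SD of three independent experiments.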

[3] = Potency index, ratio of IC50 for ethacrynic acid to IC50 for test compound for cytotoxic activity against human HCT116 cells assessed as inhibition of cell proliferation incubated for 72 hrs by MTT assay; type: functional, HCT-116
Summary of the method: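 Index is the reference IC50 divided by the test IC50. Both IC50s were taken from MTT cell survival curves, each as mean ± SD of three independent experiments.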

MDA-MB-231 [4] = test: Reduction in cellular total thiol levels in human MDA-MB-231 cells at 40 uM incubated for 3 hrs by Ellman's reagent based assay; type: functional
Summary of the method: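 Cells exposed to 0–40 µM compound for 3 h, then trypsinized. Total thiols in cell extracts were quantified with Ellman's reagent.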

For `C=C(CC)C(=O)c1ccc(OCC(=O)N[C@@H]2[C@@H](O)[C@H](O)[C@@H](CO)O[C@H]2O)c(Cl)c1Cl`, which Activity (NCI-H1299) is on record?
Its Activity is “Active”.

What about the Activity (MDA-MB-231 [1]) of the same compound?
Its Activity is “Active”.

And the Activity (Mus musculus)?
The Activity was “Non-toxic”.

And the IC50 [2]?
The IC50 was 16.3 µM.

And the “Ratio IC50” value [3]?
Its value is 3.

And the Imax (MDA-MB-231 [4])?
Its Imax is 58%.
